Test results taken from ChEMBL document CHEMBL1150643, “Bioactive constituents of Cedrelopsis microfoliata” (J Nat Prod, 2002).
In brackets after ≈: the same amount, converted by molar mass.

Experiments:
[1] = Superoxide scavenging activity by chemiluminescence assay
In short: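 Cell-free xanthine oxidase system in PBS pH 7.4 with a serial dilution of sample. Added hypoxanthine (final 1 mM), lucigenin (0.1 mM), and either buffer or SOD (10 U/mL); started with xanthine oxidase (10 mU/mL). Chemiluminescence read each minute for 15 min. Activity taken from the SOD-inhibitable signal. Uric acid formation at 290 nm checked for direct xanthine oxidase effects.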

[2] = Inhibition of luminol-induced chemiluminescence of reactive oxygen metabolites in opsonized zymosan-induced human PMNC by chemiluminescence assay; type: functional
In short: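 PMNs from buffy coats of healthy volunteers, isolated on Ficoll-Hypaque and suspended in HBSS. Cells were mixed with a dilution range of sample plus luminol (0.1 mM), then activated with human-serum-opsonized zymosan (0.8 mg/mL). Luminescence read every 2 min over 30 min. Inhibition calculated from maximum peak levels against a control of cells, luminol and buffer.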

[3] = molecular target: Estrogen receptor beta (Homo sapiens) (UniProt Q92731); test: Agonist activity at ERbeta expressed in human HEK293 cells assessed as induction of estrogenic response at 10 to 100 ug/mL by luciferase reporter gene assay relative to 17beta estradiol; type: functional, cell-based
[4] = molecular target: T1, Estrogen receptor (Homo sapiens) (UniProt P03372); test: Agonist activity at ERalpha expressed in human HEK293 cells assessed as induction of estrogenic response at 10 to 100 ug/mL by luciferase reporter gene assay relative to 17beta estradiol; type: functional, cell-based
T1 sequence (whole entry): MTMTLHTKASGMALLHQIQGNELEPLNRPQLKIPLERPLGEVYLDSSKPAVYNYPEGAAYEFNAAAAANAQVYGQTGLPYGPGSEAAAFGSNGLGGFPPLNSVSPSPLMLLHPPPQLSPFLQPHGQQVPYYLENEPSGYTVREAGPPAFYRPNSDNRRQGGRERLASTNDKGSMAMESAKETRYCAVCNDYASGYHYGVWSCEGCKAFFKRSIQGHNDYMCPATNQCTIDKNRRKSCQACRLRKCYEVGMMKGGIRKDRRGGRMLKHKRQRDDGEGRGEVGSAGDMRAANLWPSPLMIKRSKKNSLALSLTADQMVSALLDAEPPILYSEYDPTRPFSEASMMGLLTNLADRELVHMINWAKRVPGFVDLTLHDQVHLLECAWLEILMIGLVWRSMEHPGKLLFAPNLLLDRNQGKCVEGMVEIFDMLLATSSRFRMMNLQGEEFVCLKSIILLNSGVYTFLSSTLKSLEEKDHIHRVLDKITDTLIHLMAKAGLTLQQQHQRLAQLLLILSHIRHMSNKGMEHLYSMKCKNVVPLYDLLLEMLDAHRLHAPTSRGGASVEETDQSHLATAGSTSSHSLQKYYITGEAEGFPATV

Sequence of Estrogen receptor beta (Homo sapiens) (Q92731 whole entry): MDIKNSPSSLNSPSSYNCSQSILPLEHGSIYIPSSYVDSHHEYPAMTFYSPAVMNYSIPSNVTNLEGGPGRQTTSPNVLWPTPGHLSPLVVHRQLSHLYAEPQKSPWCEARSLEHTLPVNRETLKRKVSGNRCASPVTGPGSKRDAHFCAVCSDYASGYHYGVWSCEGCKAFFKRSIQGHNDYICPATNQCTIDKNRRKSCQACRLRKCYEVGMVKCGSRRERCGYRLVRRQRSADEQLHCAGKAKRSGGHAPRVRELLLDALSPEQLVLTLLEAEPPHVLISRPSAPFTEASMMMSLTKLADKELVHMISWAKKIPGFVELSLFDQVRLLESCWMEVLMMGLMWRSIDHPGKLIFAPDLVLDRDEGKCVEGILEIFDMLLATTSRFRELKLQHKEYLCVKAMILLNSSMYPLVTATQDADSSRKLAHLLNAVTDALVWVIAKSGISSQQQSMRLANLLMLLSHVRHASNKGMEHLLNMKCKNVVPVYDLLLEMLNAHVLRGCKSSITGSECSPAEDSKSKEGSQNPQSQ

| Compound | IC50 [1] | IC50 [2] | Activity [3] | Activity [4] |
| --- | --- | --- | --- | --- |
| CO[C@]1(CC=C(C)C)C(=O)[C@@](O)(C(=O)/C=C/c2ccccc2)C(=O)C(CC=C(C)C)=C1O [MICROFOLIAN] | 3 µg/mL (≈ 6.84 µM) | 4 µg/mL | – | – |
| COc1c(O)c(CC=C(C)C)c(O)c2c1O[C@@H](c1ccccc1)CC2=O | – | – | 20% | 20% |
| COc1c(O)c(CC=C(C)C)c2c(c1O)C(=O)C[C@@H](c1ccccc1)O2 [AGRANDOL] | 3 µg/mL (≈ 8.46 µM) | 3.2 µg/mL | 20% | 20% |
| CC1(C)C=Cc2c(c(O)cc3oc(=O)ccc23)O1 [CEDRECOUMARIN A] | 0.2 µg/mL (≈ 0.819 µM) | 13 µg/mL | 20% | 20% |
